# ChEMBL document CHEMBL1131201, “N-(benzyloxycarbonyl)glycine esters and amides as new anticonvulsants” (J Med Chem, 1998)
# Key:
# [1] = test system: Mus musculus; assay: Tonic seizures was evaluated after 3h in strychnine test in mice at a dose of 119 mg/kg; assay type: functional
# Method in brief: (§1)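 Male NMRI mice (18-25 g) were dosed ip at 119 mg/kg in DMSO (2 mL/kg). At 30 min or 3 h, strychnine chlorhydrate in saline was given sc (1.2 mg/mL, 1 mL/kg). Mice were observed individually for 30 min, with tonic seizures and lethality recorded as percent of animals.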
# [2] = test system: Mus musculus; assay: Compound was tested for anticonvulsant activity in maximal electroshock seizure(MES) test after 3 hours upon intraperitoneal administration to mice; assay type: functional; conditions: ip
# Method in brief: (§2)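 Male OF1 mice (15-25 g), free access to water only during testing. Compound given ip and maximal electroshock applied at 30 min or 3 h. Typically 8-10 mice per compound, dose and time point. Screening at initial 0.4 mmol/kg, scored as protected/tested.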
# [3] = test system: Mus musculus; assay: Clonic seizures was evaluated after 3h in 3-mercaptopropionic acid test in mice at a dose of 119 mg/kg; assay type: functional
# Method in brief: (§3)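 Male NMRI mice (18-25 g). Test compound dissolved in DMSO, given ip at 2 mL/kg. Convulsant given 30 min or 3 h later: pentylenetetrazole (85 or 120 mg/kg) sc in saline, or 3-mercaptopropionic acid 40 mg/kg ip in saline. Mice caged singly and watched 30 min. Clonic and tonic seizures and deaths counted, expressed as % of animals.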
# [4] = Lethality was evaluated after 3h in pentylenetetrazole test in mice at a dose of 85 mg/kg; assay type: ADME, organism-based; design: dose 85 mg/kg; conditions: mouse, in vivo
# Method in brief: (§4)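 Male NMRI mice (18-25 g) got compound ip at 119 mg/kg in DMSO (2 mL/kg). At 30 min or 3 h after dosing, pentylenetetrazole in saline was given sc at 85 or 120 mg/kg. Mice were caged singly and watched for 30 min, noting clonic and tonic seizures and deaths. Lethality is given as a percentage.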
# [5] = test system: Mus musculus; assay: Tonic seizures was evaluated after 0.5 hr in pentylenetetrazole test at a dose of 120 mg/kg; assay type: functional
# Method in brief: (§5)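 Male NMRI mice (18-25 g) were dosed ip at 119 mg/kg in DMSO (2 mL/kg). At 30 min or 3 h, pentylenetetrazole in saline was given sc at 85 or 120 mg/kg (the convulsant dose named in each line). Mice were observed individually for 30 min, with clonic and tonic seizures and deaths noted as percent of animals.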
# [6] = test system: Mus musculus; assay: Clonic seizures was evaluated after 0.5 hr in 3-mercaptopropionic acid test in mice at a dose of 119 mg/kg; assay type: functional; method in brief: as §3
# [7] = Lethality was evaluated after 0.5 hr in strychnine test in mice at a dose of 119 mg/kg; assay type: ADME, organism-based; design: dose 119 mg/kg; conditions: mouse, in vivo
# Method in brief: (§6)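 Male NMRI mice (18-25 g) got compound ip at 119 mg/kg in DMSO (2 mL/kg). At 30 min or 3 h after dosing, strychnine chlorhydrate in saline (1.2 mg/mL) was injected sc at 1 mL/kg. Mice were caged singly and observed for 30 min, recording seizure onset, tonic seizures and lethality (%).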
# [8] = test system: Mus musculus; assay: Tonic seizures was evaluated after 3h in pentylenetetrazole test at a dose of 85 mg/kg; assay type: functional; method in brief: as §5
# [9] = Lethality was evaluated after 0.5 hr in pentylenetetrazole test in mice at a dose of 85 mg/kg; assay type: ADME, organism-based; design: dose 85 mg/kg; conditions: mouse, in vivo; method in brief: as §4
# [10] = Lethality was evaluated after 0.5 hr in 3-mercaptopropionic acid test in mice at a dose of 119 mg/kg; assay type: ADME, organism-based; design: dose 119 mg/kg; conditions: mouse, in vivo
# Method in brief: (§7)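 Male NMRI mice (18-25 g, bred in-house) got test compound ip at 119 mg/kg, dissolved in DMSO and given at 2 mL/kg. At 30 min or 3 h after dosing, 3-mercaptopropionic acid in saline was injected ip at 40 mg/kg. Deaths were recorded and reported as percent lethality.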
# [11] = test system: Mus musculus; assay: Tonic seizures was evaluated after 0.5 hr in 3-mercaptopropionic acid test in mice at a dose of 119 mg/kg; assay type: functional
# Method in brief: (§8)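 Male NMRI mice (18-25 g) received test agent ip at 119 mg/kg, dissolved in DMSO, 2 mL/kg. 40 mg/kg 3-mercaptopropionic acid in saline was injected ip 30 min or 3 h later. Percentage of animals with tonic seizures was recorded.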
# [12] = test system: Mus musculus; assay: Tonic seizures was evaluated after 0.5 hr in pentylenetetrazole test at a dose of 85 mg/kg; assay type: functional; method in brief: as §5
# [13] = test system: Mus musculus; assay: Tonic seizures was evaluated after 3h in 3-mercaptopropionic acid test in mice at a dose of 119 mg/kg; assay type: functional; method in brief: as §8
# [14] = test system: Mus musculus; assay: Clonic seizures was evaluated after 0.5 hr in pentylenetetrazole test in mice at a dose of 120 mg/kg; assay type: functional; method in brief: as §3
# [15] = Lethality was evaluated after 0.5 hr in pentylenetetrazole test in mice at a dose of 120 mg/kg; assay type: ADME, organism-based; design: dose 120 mg/kg; conditions: mouse, in vivo; method in brief: as §4
# [16] = Lipophilicity value was evaluated; assay type: physicochemical; conditions: RP-HPLC
# Method in brief: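 Lipophilicity by RP-HPLC on a C18 column at 1.0 mL/min. Mobile phases were 10-50% […] with 50-90% 0.01 M phosphate buffer pH 7.4. Triplicate runs per eluent. log k_o extrapolated from at least four eluent compositions. ClogP also calculated.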
# [17] = Lethality was evaluated after 3h in strychnine test in mice at a dose of 119 mg/kg; assay type: ADME, organism-based; design: dose 119 mg/kg; conditions: mouse, in vivo; method in brief: as §6
# [18] = test system: Mus musculus; assay: Tonic seizures was evaluated after 0.5 hr in strychnine test in mice at a dose of 119 mg/kg; assay type: functional; method in brief: as §1
# [19] = test system: Mus musculus; assay: Clonic seizures was evaluated after 3h in pentylenetetrazole test in mice at a dose of 85 mg/kg; assay type: functional
# [20] = test system: Mus musculus; assay: Compound was tested for anticonvulsant activity in maximal electroshock seizure(MES) test after 30 min upon intraperitoneal administration to mice; assay type: functional; conditions: ip, 0.5 h; method in brief: as §2
# [21] = Lethality was evaluated after 3h in 3-mercaptopropionic acid test in mice at a dose of 119 mg/kg; assay type: ADME, organism-based; design: dose 119 mg/kg; conditions: mouse, in vivo; method in brief: as §7
# [22] = test system: Mus musculus; assay: Clonic seizures was evaluated after 0.5 hr in pentylenetetrazole test in mice at a dose of 85 mg/kg; assay type: functional
smiles,measurement,setting,value
O=C(CNC(=O)OCc1ccccc1)NCc1ccccc1,Tonic seizures,[1],80%
same,ED50,[2],11.6 mg/kg
same,Clonic seizures,[3],100%
same,Lethality,[4],60%
same,Tonic seizures,[5],0%
same,Clonic seizures,[6],83%
same,Lethality,[7],17%
same,Tonic seizures,[8],70%
same,Lethality,[9],22%
same,Lethality,[10],0%
same,Tonic seizures,[11],17%
same,Tonic seizures,[12],0%
same,Tonic seizures,[13],0%
same,Clonic seizures,[14],83%
same,Lethality,[15],50%
same,Log Ko,[16],3.5
same,Lethality,[17],80%
same,Tonic seizures,[18],33%
same,Clonic seizures,[19],80%
same,ED50,[20],4.8 mg/kg
same,Lethality,[21],30%
same,Clonic seizures,[22],67%
